Hits are enriched below; roughly 4.3% of the tested compounds scored in any of these assays.
m5-HT2A agonist: activates the mouse 5-HT2A serotonin receptor | P35363 | CHO-K1 mHTR2A beta-arrestin complementation, luminescence; percent of 30 µM serotonin response | activation, % at 7.6 µM | 0.66% of 360,000 active | AID 624169;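 active = activation above a run cutoff, the mean activation of all tested compounds plus 3 SD, cut at about 14% in these data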;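 also: 0% = plate median of compound wells and 100% = 30 µM serotonin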
MC4R antag cAMP: blocks human MC4R cAMP signaling | 0.48% of 360,000 active | AID 540295 | MC4R-expressing cells, MTII-stimulated cAMP, LANCE TR-FRET | inhibition, % at 6.5 µM;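 active = inhibition above its plate's cutoff, the mean of tested wells on that plate plus 3 SD, cut at about 29% in these data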;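 also: 0% = Melanotan II alone and 100% = Melanotan II plus saturating MCL0020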
Target sequence (P32245 whole entry, looked up): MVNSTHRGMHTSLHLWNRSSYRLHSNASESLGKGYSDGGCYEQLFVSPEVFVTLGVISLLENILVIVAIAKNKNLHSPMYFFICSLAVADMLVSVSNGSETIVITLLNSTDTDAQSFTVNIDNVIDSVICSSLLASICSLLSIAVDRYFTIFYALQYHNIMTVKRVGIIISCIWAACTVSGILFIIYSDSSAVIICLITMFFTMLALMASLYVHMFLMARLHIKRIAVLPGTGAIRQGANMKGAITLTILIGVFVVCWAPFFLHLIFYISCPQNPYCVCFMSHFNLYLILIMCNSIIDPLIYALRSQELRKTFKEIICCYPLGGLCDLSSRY
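System: U2OS cells stably expressing human melanocortin 4 receptor (MC4R). Reagent: Melanotan II challenge after compound preincubation. Doses: 6.5 µM. Times: 30-min compound, 1-h challenge, 1-h detection, room temperature. Measured by: TR-FRET with Eu-cAMP and labeled anti-cAMP, 671 nm. Replicates: singlicate.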
B2AR ag: activates human beta-2 adrenergic receptor causing internalization | 0.43% of 340,000 active | P07550 | Am2.2-beta2AR cells, FAP receptor internalization, flow cytometry | response, % (test concentration not listed);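 active = response above a set limit, near 3 SD of response in nonfluorescent compounds, cut at about 42% in these data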
TAAR1 ag: human TAAR1 agonism; Q96RJ0; CHO RD-HGA16 TAAR1, Fluo-8 calcium fluorescence; vehicle wells 0%, saturating PEA agonist 100%; activation, % at 3 µM; 0.99% of 360,000 active; AID 624467;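 active = activation above the mean activation of all test compounds in the run plus 3 SD, cut at about 38% in these data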
Target sequence (Q96RJ0 whole entry, looked up): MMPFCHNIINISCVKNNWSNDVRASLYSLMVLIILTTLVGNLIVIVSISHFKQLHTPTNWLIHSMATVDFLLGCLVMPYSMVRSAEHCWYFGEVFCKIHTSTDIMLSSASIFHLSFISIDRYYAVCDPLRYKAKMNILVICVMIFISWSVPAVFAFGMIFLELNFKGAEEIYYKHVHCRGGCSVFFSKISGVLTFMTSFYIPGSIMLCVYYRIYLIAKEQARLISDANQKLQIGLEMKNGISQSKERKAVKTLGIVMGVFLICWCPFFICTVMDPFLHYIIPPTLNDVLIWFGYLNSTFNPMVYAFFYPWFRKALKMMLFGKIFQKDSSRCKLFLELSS
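Assay system – CHO-derived RD-HGA16 cells with stable Gα16 and human TAAR1 · Compound dosing – one-point dosing at 3 µM (nominal) · Incubation – 17-24 h seeding, 75 min 37 °C dye, 30 min RT · Measured by – kinetic Fluo-8 calcium fluorescence · Control set – DMSO vehicle as 0%, PEA at EC100 as 100% · Repeats – single well for each compound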
MC4R barr agon: activates human MC4R beta-arrestin recruitment. U2OS MC4R beta-arrestin complementation, luminescence; percent of melanotan II response, DMSO zero. activation, % at 8.9 µM. 0.98% of 360,000 active. AID 540308;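 active = activation above a per-plate cutoff, the mean activation of sample wells on that plate plus 3 SD, cut at about 8% in these data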
TAAR1 antagonist: human TAAR1 antagonism; Q96RJ0; CHO RD-HGA16 TAAR1, Fluo-8 calcium fluorescence, antagonist; inhibition, % at 3 µM; 1.5% of 360,000 active;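 active = inhibition above a per-plate cutoff, the mean inhibition of test compounds on that plate plus 3 SD, cut at about 49% in these data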;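 also: 0% = DMSO plus EC80 beta-PEA response and 100% = DMSO alone without agonist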
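Assay system: CHO-derived RD-HGA16 cells stably expressing human TAAR1 plus Gα16. Timing: 140 s kinetic read after compound, 140 s after agonist. Technique: kinetic Fluo-8 calcium fluorescence measurement. Measure: % inhibition of agonist calcium response.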
B2AR ag CP1: agonists of human beta-2 adrenergic receptor | shares compounds with B2AR ag | Am2.2-beta2AR cells, FAP surface receptor, flow cytometry; stronger effect = lower value | percent response (surface receptor), % at 10 µM | 25% of 1,100 active | AID 540358;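 active = surface receptor percent response at or below 58%, roughly 3 SD from nonfluorescent compounds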
FAP fluor counter: flagged in Am2.2 fluorescence counterscreen for beta-2AR agonists; shares compounds with B2AR ag; AID 588765; Am2.2 cells, FAP fluorogen flow cytometry; stronger effect = lower value; calls only at 10 µM; 1,100 tested, under 10 active;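 active = percent response below a set limit in fluorescence channel 1 and below 50% in channel 8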
* hit, by the source's call; i = inactive; . = no result shown; + = active, no number; ! = a repeat was not active.

SMILES	m5-HT2A agonist	MC4R antag cAMP	B2AR ag	TAAR1 ag	MC4R barr agon	TAAR1 antagonist	B2AR ag CP1	FAP fluor counter
O=C(NCc1c(O)ccc2ccccc12)c1ccccc1	5.4	11.9	5.1	3.2	0.7	-6.5	.	.
O=C(CCCCCn1c(=O)[nH]c2ccsc2c1=O)NCc1ccc2c(c1)OCO2	10.1	11.7	113.2*	7.6	0.4	4.9	26.3*	i
COc1ccc(C#Cc2cnc3c(c2)C(=O)N([C@@H](C)CO)C[C@@H](C)[C@@H](CN(C)CC2CCOCC2)O3)cc1	-9.6	2.1	.	0.1	-2.1	-20.0	.	.
CCCSc1nc(N)nc2c1ncn2C1OC(CO)C(O)C1O (configuration not stated)	-2.0	1.5	8.8	1.4	-3.1	-5.4	.	.
O=C(CSc1ccccn1)c1ccc2c(c1)OCO2	2.5	10.7	52.5*	10.2	1.2	7.6	94.2	i
Cc1ccc(S(=O)(=O)N(C)[C@H]2C[C@H]3c4[nH]c5c(-c6ccccc6)cccc5c4CCN3C(=O)[C@H]2[C@H](C)O)cc1	.	.	.	3.1	.	44.3	.	.
Cc1ccc(-n2ncc(C(=O)Nc3cc(Cl)cc(Cl)c3)c2C2CCNCC2)cc1C	-8.0	5.2	56.4*	4.9	0.2	-6.4	76.1	i
CCOc1c(Cl)cc(CNCC(O)c2ccccc2)cc1OC (configuration not stated)	3.0	1.8	11.4	14.1	3.5	-4.1	117.5	i
CN(C)c1nc(=NCc2ccco2)ss1	-16.1	9.5	11.7	.	-1.2	.	110.9	i
CCn1c(COc2ccc(Cl)cc2)nnc1SCc1ccc(C#N)cc1	-4.4	0.5	44.1*	3.0	-1.1	1.9	64.3	i
Cc1cccc(C(=O)OCC(=O)N2CCCCCC2)c1C	-4.7	6.8	0.6	1.7	-1.5	-0.9	.	.
CCC(C)(C)C1CCc2[nH]nc(C(=O)NCc3ccc(Cl)cc3)c2C1 (configuration not stated)	-5.2	6.1	0.2	17.0	2.7	0.1	.	.
CN(C(=O)c1ccc(NC(=O)Cc2cccc(NC(=O)C3CCN(C(=O)C4CC4)CC3)c2)cc1)C1CCCC1	-1.4	4.3	-4.4	3.5	0.2	8.3	106.6	i
O=C(O)c1ccc(Nc2nc(-c3cc4ccccc4oc3=O)cs2)cc1O	3.1	21.0	-17.6	3.0	1.1	13.0	.	.
O=C(/C=C/c1ccccc1[N+](=O)[O-])c1ccccc1Br	-3.2	6.1	57.5*	-0.8	3.7	11.7	.	.
O=C(Nc1ccc(NC(=O)c2cccs2)cc1)c1cccs1	7.0	12.3	-9.7	22.5	2.9	11.5	.	.
Cc1nc2ccc(Cl)cc2c(-c2ccccc2Cl)c1CC(=O)O	11.1	-0.1	45.7*	-0.2	-1.0	-14.7	93.2	i
COc1ccc(-n2c(SCC(N)=O)nnc2-c2ccc(NS(=O)(=O)c3ccc(C)cc3)cc2)cc1	-4.1	13.1	55.4*	9.1	1.4	-3.4	106.1	i
CNc1ccc([N+](=O)[O-])cc1-c1nc2ccccc2[nH]c1=O	-3.1	4.3	61.5*	4.9	0.1	-16.5	91.3	i
Cn1c(CSCc2ccc(Cl)c(Cl)c2)n[nH]c1=S	3.8	7.1	18.3	2.7	-3.5	5.1	.	.
COc1ccc(Cl)c(NC(=O)Cn2nnc(-c3ccccc3N)n2)c1	1.4	-0.4	-16.8	5.4	-1.7	17.0	123.8	i
Cc1cc(NC(=O)CSCC(=O)Nc2nc3ccc(F)cc3s2)no1	8.9	3.8	-5.5	-1.2	-1.9	16.8	.	.
CCN1CCN(c2ccc(S(=O)(=O)N3CCCCC3)cc2NC(=O)c2cc3ccccc3o2)CC1	-2.3	-0.6	47.9*	1.4	-1.8	7.6	115.4	i
Oc1ccc2ccccc2c1C1Nc2cccc3cccc(c23)N1	-10.2	9.9	8.1	.	0.1	.	.	.
CC1=C(C(N)=O)C(c2cccs2)n2ncnc2N1 (configuration not stated)	2.9	1.3	-5.0	-0.2	-1.4	-13.7	.	.
SMILES	m5-HT2A agonist	MC4R antag cAMP	B2AR ag	TAAR1 ag	MC4R barr agon	TAAR1 antagonist	B2AR ag CP1	FAP fluor counter
O=[N+]([O-])c1ccc(-[n+]2ccc3ccccc3c2)c([N+](=O)[O-])c1	3.1	1.5	47.3*	15.8	-1.4	-3.3	39.6*	i
CCOC(=O)c1sc(N2C(=O)C(O)=C(C(=O)c3ccc(C)o3)C2c2ccc(OC)c(OC)c2)nc1C (configuration not stated)	-3.2	27.5	16.4	-1.2	-4.1	-16.6	.	.
N#Cc1ccc(S(=O)(=O)N2CCCc3nc(-c4ccccc4)ccc32)cc1	.	.	.	0.2	.	-0.9	.	.
CCOc1ccc(S(=O)(=O)N2CCN(C(=O)CN3C(=O)NC(C)(C)C3=O)CC2)cc1	-5.2	-3.0	-1.0	-0.8	-0.3	-9.2	.	.
CCc1nc2ccc(C(=O)N3CCN(S(=O)(=O)CC)CC3)cn2c1N(CC)C(=O)NCCc1ccccc1	2.2	7.6	.	2.3	1.0	-6.7	.	.
CC1(C)Cc2c(c(-c3ccco3)nc3sc4c(NCCO)ncnc4c23)CO1	-0.4	-11.6	100.5*	4.1	-2.8	16.6	16.4*	i
Cc1ccc(-c2csc3ncnc(N4CCN(C(=O)c5ccccc5)CC4)c23)cc1	0.1	8.8	4.5	11.9	-1.2	50.1*	.	.
CCCCN(CCCC)c1nc(OC)nc(-n2nnc(C(C)=O)c2C)n1	8.2	19.4	73.5*	2.1	-0.2	3.9	25.0*	i
Cc1cccc2nc(-c3cccc(NC(=O)Cc4ccccc4)c3)cn12	-3.4	0.8	1.2	-1.1	1.0	-5.4	.	.
Cc1cc(Cl)ccc1OCC(=O)Nc1cccc(S(=O)(=O)N2CCCC2)c1	2.7	7.0	3.1	1.2	-0.9	25.9	.	.
CCC(=O)NC(c1cccs1)c1ccc2cccnc2c1O (configuration not stated)	-5.1	12.5	3.1	3.5	-2.0	-6.8	105.4	i
CC(C)(CNC(=O)c1cccc(S(=O)(=O)N2CCCCC2)c1)N1CCOCC1	8.0	4.2	.	0.9	-0.1	-17.1	.	.
COC(=O)c1cc(C(=O)OCC(=O)Nc2ccc(N3CCOCC3)cc2)cc([N+](=O)[O-])c1	-2.7	-1.2	3.3	10.7	-1.1	-17.7	.	.
Cc1ccc(Nc2nnc(SCC(=O)Nc3ccc(S(=O)(=O)N4CCOCC4)cc3)s2)cc1	-1.1	3.3	3.6	9.4	-0.1	1.3	.	.

From PubChem
